Screens (PubChem BioAssay)
SUMO1 PPI mod = SUMO1-SIM interaction modulation | inhibition, % at 20 µM | 0.33% of 360,000 active | P63165 | SUMO1 binding to a labelled peptide, TR-FRET, 1 h; in the data active = inhibition above about 37%
Target sequence (P63165 whole entry, looked up): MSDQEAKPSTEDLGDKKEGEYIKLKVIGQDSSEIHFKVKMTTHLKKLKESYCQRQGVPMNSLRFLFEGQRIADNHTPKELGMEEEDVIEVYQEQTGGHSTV
Scp1 inh = inhibitors of human Scp-1 phosphatase; Recombinant Scp1, phosphopeptide, malachite green phosphate absorbance; 0.88% of 340,000 active; inhibition, % at 20 µM;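 active = inhibition above about 50% at 20 µM, limit read from the data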;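 also: plate controls were DMSO wells with enzyme for no effect and wells lacking enzyme for full effect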
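Incubation: 45 min enzyme reaction at room temperature / System: truncated SCP-1 phosphatase (76-261aa) / Reagent: Phospho 17-mer peptide substrate / Buffer or medium: Acidic Tris acetate buffer with magnesium and detergent / Signal: absorbance at 630 nm / Doses: one concentration, 20 µM, with 1.0% DMSO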
Rpn11 block = Rpn11 (human) deubiquitinase inhibition; O00487; human 26S proteasome, Ub4-pepOG fluorescence polarization; 20S core pre-blocked with epoxomicin; inhibition, % at 20 µM; 0.59% of 360,000 active; AID 588493;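 active = inhibition at 20 µM, scaled to each plate's controls, above about 33%, limit read from the data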
DNMT1 block = blocks human DNA methyltransferase DNMT1. 0.83% of 360,000 active. inhibition (reported as % activation of signal), % at 10 µM. DNMT1 molecular beacon, Hinp1I cleavage, fluorescence; in the data active = inhibition above about 50%
STEP inh = blocks human striatal-enriched tyrosine phosphatase; 0.25% of 360,000 active; inhibition, % at 20 µM; P54829; recombinant STEP, OMFP fluorogenic substrate, fluorescence;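 active = inhibition at 20 µM, scaled per plate between control wells, above about 37%, limit read from the data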;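 also: 0% = DMSO with enzyme and substrate and 100% = substrate only without enzyme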
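Material: STEP (striatal-enriched tyrosine phosphatase) enzyme, cell-free | Medium: 50 mM Bis-Tris pH 6.0 with 2.5 mM DTT and 0.005% Tween 20 | Read-out: Percent inhibition scaled to no-enzyme and uninhibited-enzyme controls, plate-pattern corrected | Signal: Fluorescence read at 480 nm ex / 540 nm em | Times: 20 min reaction, room temperature, in the dark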
LMPTP inh = blocks human LMPTP phosphatase. recombinant LMPTP-A, OMFP fluorogenic substrate, fluorescence intensity. P24666. AID 651560. 0.22% of 360,000 active. inhibition, % at 20 µM;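 active = compounds that cut the enzyme signal by at least half of the control window in the single-dose screen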;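 also: plate controls were DMSO wells with enzyme plus substrate for no effect and substrate without enzyme for full effect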
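Assay system: LMPTP-A enzyme. Input: 0.625 nM LMPTP-A final. Probe or stimulus: 400 µM OMFP. Compound dosing: single 20 µM dose. Schedule: 50 min dark incubation at room temperature. Detection: fluorescence intensity of OMFP turnover product. Read-out: percent inhibition versus substrate-only and uninhibited controls. Benchmarks: no-enzyme low control, uninhibited high control.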
Rpn11 inh conf = confirmation of human proteasome Rpn11 inhibitors | purified human 26S proteasome, Ub4-pepOG fluorescence polarization; proteasome pretreated with epoxomicin | AID 602318 | 29% of 1,900 active | shares compounds with Rpn11 block | inhibition, % at 20 µM
MMP-2 counter = blocks human MMP-2, flagging nonselective RPN11 hits. shares compounds with Rpn11 block. recombinant MMP-2, FRET peptide cleavage fluorescence. inhibition, % at 20 µM. 4% of 1,900 active. AID 602330;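 also: human MMP-2 activated beforehand with APMA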
Target sequence (P08253 whole entry, looked up): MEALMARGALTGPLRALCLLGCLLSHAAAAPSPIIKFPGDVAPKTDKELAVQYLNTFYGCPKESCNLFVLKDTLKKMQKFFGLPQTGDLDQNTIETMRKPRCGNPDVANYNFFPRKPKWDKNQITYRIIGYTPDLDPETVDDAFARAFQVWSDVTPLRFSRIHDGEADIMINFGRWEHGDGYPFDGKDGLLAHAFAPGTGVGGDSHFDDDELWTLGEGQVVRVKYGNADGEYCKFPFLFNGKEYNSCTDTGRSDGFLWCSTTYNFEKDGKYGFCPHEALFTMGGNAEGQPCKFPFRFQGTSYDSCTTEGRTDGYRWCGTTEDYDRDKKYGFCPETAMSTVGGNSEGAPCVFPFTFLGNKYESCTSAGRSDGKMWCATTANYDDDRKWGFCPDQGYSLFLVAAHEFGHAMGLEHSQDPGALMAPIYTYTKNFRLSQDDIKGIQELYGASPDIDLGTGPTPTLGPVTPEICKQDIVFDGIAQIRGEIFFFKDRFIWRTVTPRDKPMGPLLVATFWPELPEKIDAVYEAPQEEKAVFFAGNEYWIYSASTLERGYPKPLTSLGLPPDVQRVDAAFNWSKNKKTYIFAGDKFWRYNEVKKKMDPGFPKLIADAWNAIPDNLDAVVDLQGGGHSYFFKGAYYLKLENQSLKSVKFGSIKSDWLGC
Thrombin FP = counter-screen for RPN11 inhibitors: inhibition of bovine thrombin | 13% of 1,900 active | shares compounds with Rpn11 block | AID 602333 | bovine thrombin cleavage of Ub4-pepOG, fluorescence polarization | inhibition, % at 20 µM;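 active = mean inhibition at least 40% at 20 µM, or signal 3 deviations below plate average, so some actives read negative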;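 also: plate controls were thrombin with DMSO for no effect and buffer wells lacking thrombin for full effect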
Starred values were filed as active, the others as inactive; nt = no result given. Shown are actives, neighbours in structure and some others; about 2.3% of the full set was active somewhere. Rule as the data show it, unless noted: active = inhibition above about 40%; inactive = the rest.

SMILES | SUMO1 PPI mod | Scp1 inh | Rpn11 block | DNMT1 block | STEP inh | LMPTP inh | Rpn11 inh conf | MMP-2 counter | Thrombin FP
O=C(/C=C/c1ccc2c(c1)OCO2)Nc1nc2ccccc2s1 | -1 | -4 | -10 | 39 | 1 | 1 | nt | nt | nt
O=C(c1ccnc(Cl)c1)N1CCCC(N2CCN(c3ccccc3F)CC2)C1 (stereo unspecified) | 4 | -3 | 54* | -1 | 1 | 2 | 4 | -26 | -12
Cc1ccc(C2CC(c3cccs3)=NN2S(=O)(=O)c2ccc(C)cc2)cc1 (stereo unspecified) | -2 | -21 | 45* | 0 | 3 | 3 | 41* | -12 | 19
COc1cc2cc3c(N)c(C(=O)Nc4sc(C)c(C)c4C#N)sc3nc2cc1OC | 17 | 18 | 84* | -7 | 6 | 4 | 48* | 6 | 31
CCN1C(=O)/C(=C/C=C2/Sc3ccccc3N2CCO)SC1=S | -56 | -1 | 52* | 26 | 9 | 1 | 26 | 18 | 12
COc1ccc(CN(C)C(=O)COC(=O)c2cc([N+](=O)[O-])ccc2N2CCCC2)c(OC)c1OC | -29 | -2 | -7 | 6 | -1 | 1 | nt | nt | nt
C=CCc1c(C)nc(-c2ccccc2)nc1Nc1ccccc1O | -2 | -8 | 55* | -9 | -8 | 4 | 29 | 6 | 9
Nc1nc(CN2CCN(C(=O)c3ccco3)CC2)nc(Nc2cccc(Cl)c2)n1 | 6 | -5 | -6 | 0 | -3 | -1 | nt | nt | nt
CC1NC(=O)NC1CCCCC(=O)O (stereo unspecified) | 3 | -3 | -8 | 6 | 0 | -1 | nt | nt | nt
CCOC(=O)N1CCN(C(=O)c2nc3ccccc3s2)CC1 | 1 | 0 | 111* | 5 | 1 | -1 | -10 | -12 | -6
O=C(N/N=C/c1ccncc1)c1cccc(NC(=O)c2ccc(Cl)cc2)c1 | 11 | 36 | 73* | -11 | 34 | 16 | 47* | -1 | 0
C=CC(=O)Nc1ccc(N(C)c2ccnc(Nc3ccc(N4CCN(C)CC4)cc3)n2)cc1 | -17 | 0 | 38 | -28 | 6 | 21 | nt | nt | nt
Clc1cccc2sc(N3CCOCC3)nc12 | 1 | 2 | 33* | 0 | -1 | 0 | -7 | -47 | -12
CCOC(=O)c1c(NC(=O)C2=C(C)NC(=S)NC2c2ccc(F)cc2F)sc(C)c1C (stereo unspecified) | -4 | -13 | 38* | -7 | -2 | 1 | -14 | 11 | -20
O=C(Nc1ccc(N2CCOCC2)cc1)c1ccncc1 | 5 | 4 | 0 | 0 | 1 | 1 | nt | nt | nt
O=C(/C=C/c1cccs1)Nc1cccc(NC(=O)/C=C/c2cccs2)n1 | -1 | 16 | 45* | -17 | 1 | 5 | 56* | 18 | 41*
O=C(CSc1nc2ccccc2s1)c1cc2ccccc2o1 | -14 | -9 | 56* | -5 | 3 | 5 | 29 | 20 | 15
COc1ccc(S(=O)(=O)N2CC(O)CC2C(=O)OCc2nc3sc(C)c(C)c3c(=O)[nH]2)cc1 (stereo unspecified) | 9 | -1 | 47* | 4 | -2 | -1 | 22 | -17 | 10
O=C(c1ccc2c3c(cccc13)CC2)C1CCCN(Cc2cccnc2)C1 (stereo unspecified) | -13 | -3 | 37* | -4 | 0 | 2 | -10 | 1 | -17
O=C(O)C(c1ccccc1)C(O)c1ccc2c(c1)OCO2 (stereo unspecified) | 6 | -10 | 5 | 5 | 1 | -1 | nt | nt | nt
CC1Nc2ncnc(N3CCc4ccccc4C3)c2N(Cc2ccc(Cl)cc2)C1=O (stereo unspecified) | 4 | 3 | 43* | -7 | -2 | 0 | 31 | 4 | 15
CCCCn1c(N)c(N(CC(C)C)C(=O)C2CCN(S(=O)(=O)c3ccc(C)c(C)c3)CC2)c(=O)[nH]c1=O | -3 | 44 | -9 | -2 | 0 | 0 | nt | nt | nt
CCOC(=O)Cn1ncc(-c2ccccc2)c1N | 1 | -2 | 169* | 3 | 1 | 0 | 18 | -31 | -3
Nc1c(C(=O)N/N=C/c2ccc(F)cc2)oc2nc(-c3ccccc3)cc(-c3ccco3)c12 | -8 | -7 | 44* | 4 | 0 | 0 | 94* | -18 | 20
O=C(CN1CCN(C(=O)c2cccs2)CC1)NC1CCCCC1 | 1 | 1 | 42* | 0 | 0 | -2 | -9 | -34 | -24
SMILES | SUMO1 PPI mod | Scp1 inh | Rpn11 block | DNMT1 block | STEP inh | LMPTP inh | Rpn11 inh conf | MMP-2 counter | Thrombin FP
CN(CC(=O)Nc1ccc(F)cc1)C(=O)CCc1nc2sc3c(c2c(=O)[nH]1)CCCC3 | -13 | 30 | 48* | 26 | 1 | 7 | 38 | -31 | 19
CC(=O)c1cccc(CN2CCCC(CCC(=O)NCc3ccccc3F)C2)c1 (stereo unspecified) | 0 | -4 | 1 | 0 | -2 | -2 | nt | nt | nt
Clc1cccc2sc(N3CCCC3)nc12 | 1 | 2 | -10 | 0 | -2 | 0 | nt | nt | nt
O=C(Nc1nnc(Cc2c[nH]c3ccccc23)s1)c1ccc(Cl)cc1Cl | 13 | -12 | 42* | -32 | -7 | 2 | 29 | 0 | 10
Cc1cc(NS(=O)(=O)c2ccc(Nc3nc(-c4sc(N)nc4C)cs3)cc2)no1 | 51* | 23 | 55* | 86* | 2 | 12 | 24 | 28 | -11
COC(=O)CNC(=O)c1c(-c2ccccc2Cl)noc1C | -1 | 0 | -3 | 2 | -1 | -1 | nt | nt | nt
Cc1ccc(C(=O)NCCCNc2ccc(C(F)(F)F)cc2[N+](=O)[O-])cc1 | 0 | -4 | 41* | 0 | 0 | -2 | 16 | 10 | 5
CC1=Nc2ccccc2/C1=C\c1nc(-c2ccccc2)oc1O | -7 | -4 | 44* | -12 | 0 | 1 | 43* | -5 | 22
COC(=O)[C@]1(C)N[C@H](CN(C)C(C)=O)[C@@H]2C(=O)N(C)C(=O)[C@@H]21 | -2 | -4 | 0 | 1 | -1 | -3 | nt | nt | nt
Cc1ccc(N=Nc2c(O)[nH]c(=O)[nH]c2=O)cc1S(=O)(=O)Nc1ccc(Br)cc1 | -20 | -4 | 50* | -1 | -1 | 1 | 108* | -11 | 72*
CCn1c(Cc2ccc(OC)cc2)nnc1SCc1nc2ccccc2c(=O)[nH]1 | 2 | -5 | 5 | 1 | 10 | -1 | nt | nt | nt
O=C(/C=C/c1ccco1)Nc1ccc(-c2nc3ccccc3[nH]2)cc1 | 1 | -3 | 56* | 50 | 5 | 37 | 5 | -2 | -35
O=C(CNC(=O)c1ccco1)NCC(=O)OCc1ccccc1Cl | 5 | -8 | -1 | 2 | -4 | 0 | nt | nt | nt
CCC(=O)Nc1c(C#N)c2nc3ccccc3nc2n1-c1ccc(C)cc1 | -14 | -2 | 15 | 4 | 2 | 0 | nt | nt | nt
